Bioassay records deposited in PubChem by Broad Institute.
Sampled rows, rich in hits. Any-hit rate of the full collection: about 3.1%.
SIRT5 block = sirtuin-5 (human) deacylase inhibition | Q9NXA8 | Purified SirT5, succinyl-peptide AMC, trypsin-coupled fluorescence | inhibition, % at 15 µM | 330,000 tested, 1.1% active | AID 652115; in the data active = inhibition above about 15%; inconclusive = no clear call, values can overlap the other calls
Target sequence (Q9NXA8 whole entry, looked up): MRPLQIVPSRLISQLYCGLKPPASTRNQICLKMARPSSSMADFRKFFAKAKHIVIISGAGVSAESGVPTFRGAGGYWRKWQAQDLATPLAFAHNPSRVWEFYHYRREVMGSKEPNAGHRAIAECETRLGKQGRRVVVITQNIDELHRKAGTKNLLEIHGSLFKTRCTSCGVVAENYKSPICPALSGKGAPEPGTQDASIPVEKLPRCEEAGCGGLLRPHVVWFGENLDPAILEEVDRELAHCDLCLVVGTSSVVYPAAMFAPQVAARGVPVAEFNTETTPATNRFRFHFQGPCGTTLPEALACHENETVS
rRNA inh HTS = selective bacterial rRNA inhibition in E. coli; 350,000 tested, 1.6% active; AID 720706; E. coli WT GFP vs humanized-ribosome RFP mutants, fluorescence, 24 h; active compounds read low; DMSO median 0, no signal -100; GFP signal change (wild-type ribosome), % (no concentration beside the values);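 active = significant combined selectivity score with lowered wild-type GFP, culture density cut under 30%, mutant RFP and density less affected; inactive = any of these conditions unmet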
ERAP1 HTS inh = blocks human ERAP1 aminopeptidase activity. recombinant ERAP1, Leu-AMC fluorescence, 60 min. inhibition, % at 10.7 µM. 340,000 tested, 0.15% active. AID 652197;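 active = mean replicate inhibition of at least 30%, or all replicates individually reaching that 30% level; inactive = mean below 30% and not every replicate reaching it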;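 also: 0% = neutral control wells and 100% = L-leucinethiol positive control wells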
CFTR F508del cor = correctors of CFTR F508del function in bronchial epithelial cells. CFBE cells, YFP halide quenching; stimulated with forskolin plus potentiator P3; % fluorescence drop versus neutral controls. activity (quench increase), % at 7.58 µM. 350,000 tested, 0.36% active;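 active = mean added fluorescence quench of at least 8% versus neutral control, with both replicates also reaching 8%; inconclusive = only one of the mean or replicate conditions met; inactive = mean below 8% and not both replicates reaching 8%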;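 also: cells transiently co-express mutant CFTR-F508del with the halide-sensitive YFP; corrector assay measuring rescue of mutant channel to the surface after 24 h compound exposure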
S100A4 inh HTS = inhibitors of human S100A4 binding to myosin IIA peptide; AID 652163; inhibition, % at 10.7 µM; 360,000 tested, 0.14% active; P26447; S100A4/TAMRA-MyoIIA peptide fluorescence polarization;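 active = mean inhibition of at least 70% across replicates, with every replicate also reaching that level; inconclusive = mean inhibition reaches 70% but some replicates fall short; inactive = mean inhibition below 70%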
Target sequence (P26447 whole entry, looked up): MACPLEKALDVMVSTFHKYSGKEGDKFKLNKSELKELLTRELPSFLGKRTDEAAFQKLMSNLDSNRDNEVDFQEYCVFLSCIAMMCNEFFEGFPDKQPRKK
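Assay system: human S100A4 monomer with TAMRA-labelled myosin IIA peptide / Buffer or medium: Calcium-containing HEPES buffer, pH 7.2 / Reagent: TAMRA-labelled myosin IIA heavy-chain peptide probe, 5 nM / Compound: one dose per compound / Timing: polarization read 5 min after assay mix addition, stable 5–60 min / Benchmarks: neutral control DMSO, positive control TFP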
The depositor's hits bear a star; ? = inconclusive; · = no result given.

SMILES	SIRT5 block	rRNA inh HTS	ERAP1 HTS inh	CFTR F508del cor	S100A4 inh HTS
O=C(C[C@@H]1CC[C@@H]2[C@H](COC[C@H](O)CN2Cc2cccc(C(F)(F)F)c2)O1)NCc1ccccc1	0.1	-6.2	-4.1	2.6	-1.1
COc1ccc(C2=NN(CCC(=O)NC3CCCCCC3)C(=O)CC2)cc1	3.7	3.1	2.1	2.6	-2.8
O=C(O)CCC(=O)Nc1ccc(SSc2ccc(NC(=O)CCC(=O)O)cc2)cc1	-0.5	5.6	37.7*	-1.2	-3.4
O=C(CSc1cccc[n+]1[O-])C12CC3CC(CC(C3)C1)C2	-2.8	-27.2*	-3.0	-5.4	2.5
Cc1ccc(S(=O)(=O)N(C)C[C@@H]2OCCCC[C@@H](C)Oc3ccc(NS(=O)(=O)c4ccc(F)cc4)cc3C(=O)N([C@@H](C)CO)C[C@H]2C)cc1	19.6*	-3.5	0.6	1.0	-7.7
COc1ccc(NC(=O)N(C)C[C@H]2Oc3ccc(NC(=O)c4ccncc4)cc3C(=O)N([C@@H](C)CO)C[C@@H]2C)cc1	·	4.4	·	-0.2	·
CC(C)CC#Cc1ccc2c(c1)O[C@H](CN(C)C(=O)Cc1ccccc1)[C@H](C)CN([C@H](C)CO)S2(=O)=O	2.6	-2.7	-1.9	2.1	2.3
C[C@@H]1CN([C@H](C)CO)C(=O)Cc2cc(N(C)C)ccc2O[C@H]1CN(C)Cc1ccc(-c2ccccc2)cc1	-2.6	-22.1	7.7	1.2	7.6
O=C(CNC(=O)C(c1ccccc1)c1ccccc1)N/N=C/c1ccc(O)c([N+](=O)[O-])c1	-2.7	-19.8*	-4.1	-1.4	-3.3
COc1ccc(CN(C)C[C@H]2Oc3c(NS(C)(=O)=O)cccc3C(=O)N([C@@H](C)CO)C[C@@H]2C)cc1	4.1	-1.6	-2.1	-2.0	-0.3
O=C(O)c1cc([N+](=O)[O-])ccc1NCc1ccccc1Cl	10.4	-47.4	8.5	-2.0	-0.4
C[C@H](CO)N1C[C@H](C)[C@@H](CN(C)Cc2ccc(Oc3ccccc3)cc2)Oc2c(NC(=O)c3ccc(-c4nccs4)cc3)cccc2C1=O	15.9*	4.3	-6.1	4.0	2.8
CN(C)C(=O)[C@@H]1[C@@H](CO)[C@@H]2Cn3c(ccc(-c4cccnc4)c3=O)[C@H]1N2C(=O)NC1CCCC1	-29.3	0.6	1.7	-2.7	1.0
O=C(c1ccco1)N1CCN(C(=S)Nc2ccc(Br)cc2Cl)CC1	-12.0	-43.7*	-1.9	2.9	-1.6
Cc1ccc(S(=O)(=O)N(C)C[C@@H]2OCCCC[C@H](C)Oc3ccc(NS(=O)(=O)c4ccc(F)cc4)cc3C(=O)N([C@H](C)CO)C[C@@H]2C)cc1	25.7*	-0.1	-0.1	-3.1	8.8
CO[C@@H]1CN(C)C(=O)c2ccc(NC(=O)C3CCCC3)cc2OC[C@@H](C)N(C(=O)Nc2ccc(C(F)(F)F)cc2)C[C@H]1C	3.7	-51.5	-0.4	-1.7	0.3
Cc1cc(NC(=O)CN2CCN(c3ncccn3)CC2)no1	-3.2	15.9	-1.2	-1.3	-8.8
Cc1ccccc1NC(=S)NCCc1c[nH]c2ccccc12	-3.9	-24.1*	-0.9	·	2.9
C[C@@H]1CN([C@H](C)CO)C(=O)CCCn2cc(nn2)CO[C@H]1CN(C)C	5.5	2.5	0.3	-0.7	12.3
CCC(=O)N1CC2(C1)[C@H](c1ccc(-c3ccccc3)cc1)[C@H](CO)N2C(C)=O	·	-2.1	·	·	·
CN(C)C(=O)[C@@H]1[C@@H](CO)[C@@H]2Cn3c(ccc(-c4ccccc4)c3=O)[C@@H]2N1Cc1ccccc1	23.4*	-2.6	-2.5	-0.3	14.3
O=C(COC(=O)Cc1c(F)cccc1Cl)Nc1ccc2[nH]c(=O)[nH]c2c1	15.3*	-6.9	1.8	-0.9	-5.0
COc1ccc(Nc2nc(N)c([N+](=O)[O-])c(N3CCOCC3)n2)cc1	-1.1	-27.8*	2.7	-3.0	2.0
N#Cc1c(N)nc2c(c1-c1cccs1)CCCC2	-2.4	6.8	5.2	1.0	-0.5
CCOC(=O)CSc1nc2cc(S(=O)(=O)N3CCOCC3)ccc2n1CC	0.6	-4.7	-2.1	-2.1	-3.2
O=C(O)Cc1ccc(Nc2cnn(C34CC5CC(CC(CC(=O)O)(C5)C3)C4)c(=O)c2Cl)cc1	15.2*	8.1	0.6	-0.9	-1.4
